# Active and inactive are the calls of the source. No cut-off for these calls is given here.
# Assays:
# Salmonella typhimurium [1] = assay: Antimicrobial activity against Salmonella Typhimurium at 25 ug after 24 hrs by disk diffusion method; format: functional, Salmonella enterica subsp. enterica serovar Typhimurium; details: Salmonella enterica, read-out: IZ
# Summary of the method: (§1)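 Inoculum made in 0.85% saline against McFarland standard, swabbed evenly onto nutrient agar; sterile filter-paper discs set equidistant and loaded with equal volumes of drug at varying amounts; zone of inhibition measured after 24 h at 37 °C; ciprofloxacin reference.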
# [2] = Inhibition of DNA gyrase assessed as pBR322 DNA relaxation at 1 uM
# Summary of the method: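 Relaxation without ATP: gyrase (60 nM) with supercoiled pBR322 DNA (6 nM) and drug at […] for 1 h at 37 °C; relaxation judged by gel. Ciprofloxacin, novobiocin and nalidixic acid comparators.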
# Klebsiella pneumoniae [3] = assay: Antimicrobial activity against Klebsiella pneumoniae at 20 ug after 24 hrs by disk diffusion method; format: functional; details: read-out: IZ; summary of the method: as §1
# Bacillus subtilis [4] = assay: Antimicrobial activity against Bacillus subtilis at 5 ug after 24 hrs by disk diffusion method; format: functional; details: read-out: IZ; summary of the method: as §1
# Escherichia coli [5] = assay: Antimicrobial activity against Escherichia coli at 15 ug after 24 hrs by disk diffusion method; format: functional; details: read-out: IZ; summary of the method: as §1
# Pseudomonas aeruginosa [6] = assay: Antimicrobial activity against Pseudomonas aeruginosa at 20 ug after 24 hrs by disk diffusion method; format: functional; details: read-out: IZ; summary of the method: as §1
# [7] = Inhibition of DNA gyrase assessed as conversion of relaxed pBR322 to supercoiled form
# Summary of the method: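 Supercoiling in 15 µL reactions: gyrase assay buffer, 150 ng relaxed pBR322, 2–3 µL purified DNA gyrase, 3 h at 37 °C (E. coli); stopped with 50% glycerol/0.25% bromophenol blue; 1% agarose in 1× TBE pH 8.3, 90 V 3 h; ethidium bromide stain; supercoiled band brightness by densitometry. Ciprofloxacin comparator.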
# Bacillus subtilis [8] = assay: Antimicrobial activity against Bacillus subtilis at 25 ug after 24 hrs by disk diffusion method; format: functional; details: read-out: IZ; summary of the method: as §1
# Klebsiella pneumoniae [9] = assay: Antimicrobial activity against Klebsiella pneumoniae at 25 ug after 24 hrs by disk diffusion method; format: functional; details: read-out: IZ; summary of the method: as §1
# Klebsiella pneumoniae [10] = assay: Antimicrobial activity against Klebsiella pneumoniae by broth microdilution assay; format: functional
# Summary of the method: (§2)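 Broth microdilution per NCCLS 1997 in 96-well plate; final inoculum 10^5 cfu/mL; incubated 35.7 °C in air 18–20 h; MIC read as lowest concentration with no visible growth.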
# Bacillus subtilis [11] = assay: Antimicrobial activity against Bacillus subtilis at 10 ug after 24 hrs by disk diffusion method; format: functional; details: read-out: IZ; summary of the method: as §1
# Escherichia coli [12] = assay: Antimicrobial activity against Escherichia coli at 10 ug after 24 hrs by disk diffusion method; format: functional; details: read-out: IZ; summary of the method: as §1
# Salmonella typhimurium [13] = assay: Antimicrobial activity against Salmonella Typhimurium at 5 ug after 24 hrs by disk diffusion method; format: functional, Salmonella enterica subsp. enterica serovar Typhimurium; details: Salmonella enterica, read-out: IZ; summary of the method: as §1
# Salmonella typhimurium [14] = assay: Antimicrobial activity against Salmonella Typhimurium at 10 ug after 24 hrs by disk diffusion method; format: functional, Salmonella enterica subsp. enterica serovar Typhimurium; details: Salmonella enterica, read-out: IZ; summary of the method: as §1
# Salmonella typhi = assay: Antimicrobial activity against Salmonella typhi by broth microdilution assay; format: functional, Salmonella enterica subsp. enterica serovar Typhi; details: Salmonella enterica
# Summary of the method: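 Broth microdilution in 96-well plates following the NCCLS 1997 protocol. Final inoculum was 10^5 cfu/mL, with a control organism run alongside. Plates were incubated at 35.7 °C in air for 18–20 h. MIC is the lowest concentration with no visible growth.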
# Salmonella typhimurium [15] = assay: Antimicrobial activity against Salmonella Typhimurium at 20 ug after 24 hrs by disk diffusion method; format: functional, Salmonella enterica subsp. enterica serovar Typhimurium; details: Salmonella enterica, read-out: IZ; summary of the method: as §1
# Staphylococcus aureus [16] = assay: Antimicrobial activity against Staphylococcus aureus by broth microdilution assay; format: functional; summary of the method: as §2
# Bacillus subtilis [17] = assay: Antimicrobial activity against Bacillus subtilis at 15 ug after 24 hrs by disk diffusion method; format: functional; details: read-out: IZ; summary of the method: as §1
# Klebsiella pneumoniae [18] = assay: Antimicrobial activity against Klebsiella pneumoniae at 5 ug after 24 hrs by disk diffusion method; format: functional; details: read-out: IZ; summary of the method: as §1
# Pseudomonas aeruginosa [19] = assay: Antimicrobial activity against Pseudomonas aeruginosa at 10 ug after 24 hrs by disk diffusion method; format: functional; details: read-out: IZ; summary of the method: as §1
# Staphylococcus aureus [20] = assay: Antimicrobial activity against Staphylococcus aureus at 15 ug after 24 hrs by disk diffusion method; format: functional; details: read-out: IZ; summary of the method: as §1
# Escherichia coli [21] = assay: Antimicrobial activity against Escherichia coli at 20 ug after 24 hrs by disk diffusion method; format: functional; details: read-out: IZ; summary of the method: as §1
# Staphylococcus aureus [22] = assay: Antimicrobial activity against Staphylococcus aureus at 5 ug after 24 hrs by disk diffusion method; format: functional; details: read-out: IZ; summary of the method: as §1
# Klebsiella pneumoniae [23] = assay: Antimicrobial activity against Klebsiella pneumoniae at 10 ug after 24 hrs by disk diffusion method; format: functional; details: read-out: IZ; summary of the method: as §1
# Staphylococcus aureus [24] = assay: Antimicrobial activity against Staphylococcus aureus at 25 ug after 24 hrs by disk diffusion method; format: functional; details: read-out: IZ; summary of the method: as §1
# Staphylococcus aureus [25] = assay: Antimicrobial activity against Staphylococcus aureus at 20 ug after 24 hrs by disk diffusion method; format: functional; details: read-out: IZ; summary of the method: as §1
# Bacillus subtilis [26] = assay: Antimicrobial activity against Bacillus subtilis by broth microdilution assay; format: functional; summary of the method: as §2
# Pseudomonas aeruginosa [27] = assay: Antimicrobial activity against Pseudomonas aeruginosa at 15 ug after 24 hrs by disk diffusion method; format: functional; details: read-out: IZ; summary of the method: as §1
# Escherichia coli [28] = assay: Antimicrobial activity against Escherichia coli at 25 ug after 24 hrs by disk diffusion method; format: functional; details: read-out: IZ; summary of the method: as §1
# Klebsiella pneumoniae [29] = assay: Antimicrobial activity against Klebsiella pneumoniae at 15 ug after 24 hrs by disk diffusion method; format: functional; details: read-out: IZ; summary of the method: as §1
# Salmonella typhimurium [30] = assay: Antimicrobial activity against Salmonella Typhimurium at 15 ug after 24 hrs by disk diffusion method; format: functional, Salmonella enterica subsp. enterica serovar Typhimurium; details: Salmonella enterica, read-out: IZ; summary of the method: as §1
# Staphylococcus aureus [31] = assay: Antimicrobial activity against Staphylococcus aureus at 10 ug after 24 hrs by disk diffusion method; format: functional; details: read-out: IZ; summary of the method: as §1
# Escherichia coli [32] = assay: Antimicrobial activity against Escherichia coli at 5 ug after 24 hrs by disk diffusion method; format: functional; details: read-out: IZ; summary of the method: as §1
# Pseudomonas aeruginosa [33] = assay: Antimicrobial activity against Pseudomonas aeruginosa at 5 ug after 24 hrs by disk diffusion method; format: functional; details: read-out: IZ; summary of the method: as §1
# Pseudomonas aeruginosa [34] = assay: Antimicrobial activity against Pseudomonas aeruginosa by broth microdilution assay; format: functional; summary of the method: as §2
# Pseudomonas aeruginosa [35] = assay: Antimicrobial activity against Pseudomonas aeruginosa at 25 ug after 24 hrs by disk diffusion method; format: functional; details: read-out: IZ; summary of the method: as §1
# Escherichia coli [36] = assay: Antimicrobial activity against Escherichia coli by broth microdilution assay; format: functional; summary of the method: as §2
# Bacillus subtilis [37] = assay: Antimicrobial activity against Bacillus subtilis at 20 ug after 24 hrs by disk diffusion method; format: functional; details: read-out: IZ; summary of the method: as §1
smiles,measurement,setting,value
c1ccc(C2c3cc(Cc4ccc5c(c4)C(c4ccccc4)C4Cn6cccc6C4N5)ccc3NC3c4cccn4CC32)cc1 (centres undefined),zone of inhibition at 25 µg/disc,Salmonella typhimurium [1],24 mm
same,Activity,[2],Active
same,zone of inhibition at 20 µg/disc,Klebsiella pneumoniae [3],24 mm
same,zone of inhibition at 5 µg/disc,Bacillus subtilis [4],7 mm
same,zone of inhibition at 15 µg/disc,Escherichia coli [5],16 mm
same,zone of inhibition at 20 µg/disc,Pseudomonas aeruginosa [6],28 mm
same,Activity,[7],Active
same,zone of inhibition at 25 µg/disc,Bacillus subtilis [8],13 mm
same,zone of inhibition at 25 µg/disc,Klebsiella pneumoniae [9],26 mm
same,MIC50,Klebsiella pneumoniae [10],0.125 µg/mL
same,MIC90,Klebsiella pneumoniae [10],2 µg/mL
same,zone of inhibition at 10 µg/disc,Bacillus subtilis [11],9 mm
same,zone of inhibition at 10 µg/disc,Escherichia coli [12],14 mm
same,zone of inhibition at 5 µg/disc,Salmonella typhimurium [13],10 mm
same,zone of inhibition at 10 µg/disc,Salmonella typhimurium [14],16 mm
same,MIC50,Salmonella typhi,2.51 µg/mL
same,MIC90,Salmonella typhi,5 µg/mL
same,zone of inhibition at 20 µg/disc,Salmonella typhimurium [15],22 mm
same,MIC50,Staphylococcus aureus [16],128 µg/mL
same,MIC90,Staphylococcus aureus [16],128 µg/mL
same,zone of inhibition at 15 µg/disc,Bacillus subtilis [17],10 mm
same,zone of inhibition at 5 µg/disc,Klebsiella pneumoniae [18],12 mm
same,zone of inhibition at 10 µg/disc,Pseudomonas aeruginosa [19],24 mm
same,zone of inhibition at 15 µg/disc,Staphylococcus aureus [20],15 mm
same,zone of inhibition at 20 µg/disc,Escherichia coli [21],21 mm
same,zone of inhibition at 5 µg/disc,Staphylococcus aureus [22],9 mm
same,zone of inhibition at 10 µg/disc,Klebsiella pneumoniae [23],16 mm
same,zone of inhibition at 25 µg/disc,Staphylococcus aureus [24],21 mm
same,zone of inhibition at 20 µg/disc,Staphylococcus aureus [25],17 mm
same,MIC50,Bacillus subtilis [26],0.25 µg/mL
same,MIC90,Bacillus subtilis [26],5 µg/mL
same,zone of inhibition at 15 µg/disc,Pseudomonas aeruginosa [27],26 mm
same,zone of inhibition at 25 µg/disc,Escherichia coli [28],22 mm
same,zone of inhibition at 15 µg/disc,Klebsiella pneumoniae [29],19 mm
same,zone of inhibition at 15 µg/disc,Salmonella typhimurium [30],18 mm
same,zone of inhibition at 10 µg/disc,Staphylococcus aureus [31],13 mm
same,zone of inhibition at 5 µg/disc,Escherichia coli [32],11 mm
same,zone of inhibition at 5 µg/disc,Pseudomonas aeruginosa [33],20 mm
same,MIC50,Pseudomonas aeruginosa [34],1 µg/mL
same,MIC90,Pseudomonas aeruginosa [34],8 µg/mL
same,zone of inhibition at 25 µg/disc,Pseudomonas aeruginosa [35],30 mm
same,MIC50,Escherichia coli [36],2 µg/mL
same,MIC90,Escherichia coli [36],8 µg/mL
same,zone of inhibition at 20 µg/disc,Bacillus subtilis [37],12 mm

# From ChEMBL document CHEMBL1140876, “Synthesis and antibacterial property of quinolines with potent DNA gyrase activity” (2009)
